Source: ChEMBL document CHEMBL1141543, “Protective effect of nitronyl nitroxide-amino acid conjugates on liver ischemia-reperfusion induced injury in rats” (Bioorg Med Chem Lett, 2008)
Calls of active or inactive are those of the source. No cut-off for these calls is given here.

Assays:
PC-12 [1] = assay: Nitric oxide radical scavenging activity in rat PC12 cells; format: functional, cell-based
Summary of the method: (§1)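 PC12 rat pheochromocytoma cells exposed to NO, H2O2 or ·OH. Test compound given either as pre-incubation before radical exposure or as incubation after exposure. Cell survival read by MTT reduction, used as the index of radical scavenging.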

PC-12 [2] = assay: Hydrogen peroxide radical scavenging activity in rat PC12 cells; format: functional, cell-based; summary of the method: as §1
PC-12 [3] = assay: Hydroxyl radical scavenging activity in rat PC12 cells; format: functional, cell-based; summary of the method: as §1
Aorta [4] = assay: Nitric oxide radical scavenging activity in rat thoracic aorta assessed as inhibition of acteylcholine-induced vasorelaxation at 100 umol; format: functional, tissue-based
Aorta [5] = assay: Nitric oxide radical scavenging activity in rat thoracic aorta assessed as inhibition of acteylcholine-induced vasorelaxation at 10 umol; format: functional, tissue-based
Aorta [6] = assay: Nitric oxide radical scavenging activity in rat thoracic aorta assessed as inhibition of acteylcholine-induced vasorelaxation at 1 umol; format: functional, tissue-based
Rattus norvegicus [7] = assay: Protection against hepatic ischemia-reperfusion-induced injury assessed as effect on malondialdehyde level in Wistar rat liver at 30 mg/kg; format: functional
Summary of the method: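 Male Wistar rats given liver ischemia 30 min and reperfusion 2 h under pentobarbital anesthesia. Drug 30 mg/kg dosed 10 min before reperfusion and 1 h after it began; controls got saline. Liver frozen at -70 °C. MDA in liver mitochondria measured spectrophotometrically as thiobarbituric acid reactive substances (Buege and Aust method).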

Rattus norvegicus [8] = assay: Protection against hepatic ischemia-reperfusion-induced injury assessed as effect on aspartate aminotransferase level in Wistar rat liver at 30 mg/kg; format: functional
Summary of the method: (§2)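 Male Wistar rats, liver ischemia 30 min then reperfusion 2 h under sodium pentobarbital anesthesia (80 mg/kg). Drug 30 mg/kg given 10 min before reperfusion and again 1 h into reperfusion; sham and I/R controls received saline. n = 8 per group (sham n = 4). Serum ALT and AST measured as liver function; blood frozen at -70 °C until analysis.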

Rattus norvegicus [9] = assay: Protection against hepatic ischemia-reperfusion-induced injury assessed as effect on alanine aminotransferase level in Wistar rat liver at 30 mg/kg; format: functional; summary of the method: as §2
PC-12 [10] = assay: Suppression of free radical-induced decrease in viability of rat PC12 cells; format: functional, cell-based; summary of the method: as §1

| SMILES | EC50 (PC-12 [1]) [µM] | EC50 (PC-12 [2]) [µM] | EC50 (PC-12 [3]) [µM] | inhibition (Aorta [4]) [%] | inhibition (Aorta [5]) [%] | inhibition (Aorta [6]) [%] | Activity (Rattus norvegicus [7]) [nmol/mg] | Activity (Rattus norvegicus [8]) [U/L] | Activity (Rattus norvegicus [9]) [U/L] | Activity (PC-12 [10]) |
| --- | --- | --- | --- | --- | --- | --- | --- | --- | --- | --- |
| CC1(C)N([O])C(c2ccc(OCC(=O)N[C@@H](CCCNC(=N)N)C(=O)O)cc2)=[N+]([O-])C1(C)C | 92.8 | 49 | 98.9 | 98.9 | 74 | 28.7 | 2.76 | 510 | 173 | Active |
| N=C(N)NCCC[C@H](N)C(=O)O [ARGININE] | – | – | – | – | – | – | 3.82 | 789 | 493 | – |
| CC1(C)N([O])C(c2ccc(OCC(=O)N[C@@H](CCCCN)C(=O)O)cc2)=[N+]([O-])C1(C)C | 85.5 | 26.8 | 92.7 | 85 | 60.7 | 24.8 | – | – | – | Active |
